XiGFP reactiv: reactivates the inactive X chromosome in mouse fibroblasts; XiGFP mouse fibroblasts, % GFP-positive cells imaging, 3 d; cells co-treated with 5-aza-dC sensitizer; scaled so ellipticine positive control = 100%; activation, % at 7.58 µM; actives 0.055% (n = 360,000); AID 743238;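 active = mean normalized replicate activation at least 10% and every replicate at or above 10%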
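material = 68-5-11 XiGFP fibroblast line | medium = DMEM plus 5-aza-dC sensitizer | schedule = 3 days compound exposure | benchmarks = positive control ellipticine, 6 µM final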
Rpn11 block: inhibitors of human proteasome Rpn11 | actives 0.59% (n = 360,000) | human 26S proteasome, Ub4-pepOG fluorescence polarization; 20S core pre-blocked with epoxomicin | O00487 | AID 588493 | inhibition, % at 20 µM;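 active = inhibition at 20 µM, scaled to each plate's controls, above about 33%, limit read from the data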
ABHD5-PLIN5 inh: inhibitors of human ABHD5-perilipin-5 interaction | actives 0.78% (n = 360,000) | Q00G26+Q8WTS1 | inhibition, % at 4 µM | Split G. princeps luciferase complementation, luminescence, 4 h;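 active = inhibition above the mean inhibition across every tested compound plus 3 SD, cut at about 22% in these data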
Rin1-Abl PPI inh: human Rin1-Abl interaction inhibition; P00519+Q13671; TR-FRET Rin1/Abl binding, biochemical; inhibition, % at 7.35 µM; actives 0.4% (n = 360,000); AID 588664; in the data active = inhibition above about 5%, passing the limit was not always enough
Target sequence (P00519 whole entry, looked up): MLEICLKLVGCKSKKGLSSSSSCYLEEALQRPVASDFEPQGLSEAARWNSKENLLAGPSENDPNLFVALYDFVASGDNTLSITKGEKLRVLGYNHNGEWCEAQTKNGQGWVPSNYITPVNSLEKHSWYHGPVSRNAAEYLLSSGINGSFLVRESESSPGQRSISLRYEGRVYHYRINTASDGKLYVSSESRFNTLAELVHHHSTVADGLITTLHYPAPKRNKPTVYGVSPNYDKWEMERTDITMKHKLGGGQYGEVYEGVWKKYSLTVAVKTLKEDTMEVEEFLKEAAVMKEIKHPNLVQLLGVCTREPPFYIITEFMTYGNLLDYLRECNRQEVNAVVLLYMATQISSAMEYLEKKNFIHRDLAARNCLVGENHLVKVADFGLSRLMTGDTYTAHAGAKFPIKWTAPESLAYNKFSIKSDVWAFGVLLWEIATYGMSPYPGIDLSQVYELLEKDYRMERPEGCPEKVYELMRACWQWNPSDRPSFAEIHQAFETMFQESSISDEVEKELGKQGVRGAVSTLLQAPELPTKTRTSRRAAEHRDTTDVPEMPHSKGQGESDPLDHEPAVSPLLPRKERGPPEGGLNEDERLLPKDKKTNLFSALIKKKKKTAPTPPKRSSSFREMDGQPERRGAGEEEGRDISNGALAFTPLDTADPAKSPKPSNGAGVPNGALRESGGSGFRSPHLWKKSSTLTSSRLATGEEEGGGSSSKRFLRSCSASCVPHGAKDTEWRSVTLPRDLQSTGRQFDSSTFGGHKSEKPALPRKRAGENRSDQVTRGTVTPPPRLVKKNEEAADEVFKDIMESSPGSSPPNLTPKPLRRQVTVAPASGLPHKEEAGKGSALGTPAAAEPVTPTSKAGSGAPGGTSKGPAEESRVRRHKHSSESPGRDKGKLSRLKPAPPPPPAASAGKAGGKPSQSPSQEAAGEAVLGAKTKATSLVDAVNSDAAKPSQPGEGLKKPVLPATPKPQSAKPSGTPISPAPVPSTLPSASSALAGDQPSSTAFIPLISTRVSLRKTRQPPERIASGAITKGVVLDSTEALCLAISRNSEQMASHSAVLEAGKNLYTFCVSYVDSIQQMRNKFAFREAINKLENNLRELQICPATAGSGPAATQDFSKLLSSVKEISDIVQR
Target sequence (Q13671 whole entry, looked up): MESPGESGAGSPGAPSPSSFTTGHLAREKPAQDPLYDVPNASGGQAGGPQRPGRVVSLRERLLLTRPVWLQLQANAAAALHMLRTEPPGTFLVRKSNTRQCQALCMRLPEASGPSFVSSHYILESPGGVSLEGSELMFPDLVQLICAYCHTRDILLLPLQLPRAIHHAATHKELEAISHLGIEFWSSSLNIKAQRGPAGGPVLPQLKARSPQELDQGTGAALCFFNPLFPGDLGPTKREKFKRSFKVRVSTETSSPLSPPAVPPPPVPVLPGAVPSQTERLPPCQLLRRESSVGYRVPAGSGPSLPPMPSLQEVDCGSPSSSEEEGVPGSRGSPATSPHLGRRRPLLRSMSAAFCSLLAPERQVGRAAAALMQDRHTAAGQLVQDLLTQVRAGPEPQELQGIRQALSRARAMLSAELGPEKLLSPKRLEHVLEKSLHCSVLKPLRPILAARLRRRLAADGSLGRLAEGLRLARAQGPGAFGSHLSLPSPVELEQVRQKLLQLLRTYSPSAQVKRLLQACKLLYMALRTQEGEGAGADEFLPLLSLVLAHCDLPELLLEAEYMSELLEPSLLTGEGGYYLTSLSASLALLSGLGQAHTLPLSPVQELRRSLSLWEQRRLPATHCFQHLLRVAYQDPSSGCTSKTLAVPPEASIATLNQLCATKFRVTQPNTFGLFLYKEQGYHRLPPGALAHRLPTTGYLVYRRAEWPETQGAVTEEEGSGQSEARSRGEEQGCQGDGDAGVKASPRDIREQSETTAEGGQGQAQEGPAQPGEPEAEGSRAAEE
NadD block: NadD (S. aureus) enzyme inhibition; purified NadD enzyme, colorimetric absorbance read-out; actives 0.78% (n = 360,000); inhibition, % at 20 µM; AID 602399; in the data active = inhibition above about 26%
ABHD5-PLIN5 conf: ABHD5-PLIN5 interaction inhibition, confirmed. shares compounds with ABHD5-PLIN5 inh. biochemical ABHD5-PLIN5 interaction, luminescence. inhibition, % at 4 µM. actives 67% (n = 2,200). AID 651612; in the data active = inhibition above about 23%
HNF4 counter: counter-screen for ABHD5-PLIN5 inhibitors: HNF4 split-luciferase. shares compounds with ABHD5-PLIN5 inh. HNF4 dimerization, luminescence, biochemical. inhibition, % at 4 µM. actives 77% (n = 2,200). AID 651674;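 active = mean inhibition across replicate wells exceeding the computed hit threshold, cut at about 13% in these data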;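 note: light from luciferase halves that rejoin when HNF4 fusion proteins dimerize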
Hits are given with their value; ! = not confirmed by another sample. Shown are actives, neighbours in structure and some others; about 1.9% of the full set was active somewhere.

Cc1ccc(S(=O)(=O)C=CS(=O)(=O)c2ccc(C)cc2)cc1 was read as XiGFP reactiv inactive, Rpn11 block inactive, ABHD5-PLIN5 inh 37.2, Rin1-Abl PPI inh inactive, NadD block inactive, ABHD5-PLIN5 conf 68.3 and HNF4 counter 108.3.
Screening O=C1c2ccccc2C(=Cc2cccnc2)c2ccccc21 returned XiGFP reactiv inconclusive, Rpn11 block inactive, ABHD5-PLIN5 inh inactive, Rin1-Abl PPI inh inactive and NadD block inactive.
`O=C(/C=C/Sc1ccccc1)c1ccccc1` gave Rpn11 block inactive, ABHD5-PLIN5 inh 34.9, Rin1-Abl PPI inh inactive, NadD block inactive, ABHD5-PLIN5 conf 61.2 and HNF4 counter 47.3.
Screening CC1=C(C(=O)Nc2ccccc2)C(c2ccc(Cl)cc2)n2c(s/c(=C/c3cccc(OCC(=O)O)c3)c2=O)=N1 (stereo unspecified) returned XiGFP reactiv inactive, Rpn11 block inactive, ABHD5-PLIN5 inh 27.3, Rin1-Abl PPI inh inactive, NadD block inactive, ABHD5-PLIN5 conf 48.7 and HNF4 counter 29.0.
`CCS(=O)(=O)c1ncc(Cl)c(C(=O)Nc2ccc(S(=O)(=O)N(C)c3ccccc3)cc2)n1` gave XiGFP reactiv inactive, Rpn11 block inactive, ABHD5-PLIN5 inh 78, Rin1-Abl PPI inh inactive, NadD block inactive, ABHD5-PLIN5 conf 92 and HNF4 counter 99.
COCCn1c(SCC#N)nnc1-c1ccccc1O was read as Rpn11 block inactive, ABHD5-PLIN5 inh 57.0, Rin1-Abl PPI inh inactive, NadD block inactive, ABHD5-PLIN5 conf inactive and HNF4 counter inactive.
Screening CCn1c(C)c(CS(=O)(=O)c2ccccc2)[nH]c1=O returned XiGFP reactiv inactive, Rpn11 block inactive, ABHD5-PLIN5 inh 33.8, Rin1-Abl PPI inh inactive, NadD block inactive, ABHD5-PLIN5 conf 57.4 and HNF4 counter 76.8.
O=S(=O)(/C=C/C=C/S(=O)(=O)c1ccccc1)c1ccccc1 was read as XiGFP reactiv inactive, Rpn11 block inactive, ABHD5-PLIN5 inh 89.7, Rin1-Abl PPI inh inactive, NadD block inactive, ABHD5-PLIN5 conf 91.2 and HNF4 counter 110.6.
`CCOC(=O)Nc1ccc2c(c1)N(C(=O)CCN1CCOCC1)c1ccccc1S2=O` (stereo unspecified) gave Rpn11 block inactive, ABHD5-PLIN5 inh 27.4, Rin1-Abl PPI inh inactive, NadD block inactive, ABHD5-PLIN5 conf inactive and HNF4 counter 41.9.
`Cc1ccc(S(=O)(=O)N(C)C[C@@H]2Oc3ccc(NS(=O)(=O)c4ccc(F)cc4)cc3C(=O)N([C@@H](C)CO)C[C@H]2C)cc1` gave XiGFP reactiv inactive.
O=C(Nc1nc2ccccc2s1)c1cc(-c2ccco2)nc2ccccc12 was read as XiGFP reactiv inactive, Rpn11 block inactive, ABHD5-PLIN5 inh 27, Rin1-Abl PPI inh inactive, NadD block inactive, ABHD5-PLIN5 conf 22 and HNF4 counter 14.
For C[C@H]1CN([C@@H](C)CO)S(=O)(=O)c2ccc(C3=CCCCC3)cc2O[C@@H]1CN(C)S(=O)(=O)c1cn(C)cn1 the results were XiGFP reactiv inactive.
`COc1ccc(C2N(C(=O)c3ccccc3)CCN2C(=O)c2ccc(C)cc2)cc1` (stereo unspecified) gave Rpn11 block inactive, ABHD5-PLIN5 inh inactive, Rin1-Abl PPI inh inactive and NadD block inactive.
For Cc1ccc2nc(-c3ccco3)c(Cc3ccccc3)n2c1 the results were XiGFP reactiv inactive, Rpn11 block inactive, ABHD5-PLIN5 inh 38.1, Rin1-Abl PPI inh inactive, NadD block inactive, ABHD5-PLIN5 conf inactive and HNF4 counter inactive.
CCOc1cc(/C=C2\C(=N)N3N=C(S(=O)(=O)CC)SC3=NC2=O)ccc1OC(=O)c1ccco1 was read as XiGFP reactiv inactive, Rpn11 block inactive, ABHD5-PLIN5 inh inactive, Rin1-Abl PPI inh inactive and NadD block inactive.
`CNC(=O)CSc1nc2nn(-c3ccccc3)c(=O)c-2c2n1CCCCC2` gave Rpn11 block inactive, ABHD5-PLIN5 inh inactive, Rin1-Abl PPI inh inactive and NadD block inactive.
Cc1c(CN2CCC(CO)(Cc3cccc(C(F)(F)F)c3)CC2)c2ccccc2n1C was read as XiGFP reactiv inactive, Rpn11 block inactive, ABHD5-PLIN5 inh 28, Rin1-Abl PPI inh inactive, NadD block inactive, ABHD5-PLIN5 conf inactive and HNF4 counter inactive.
Screening C[C@H]1CN([C@@H](C)CO)S(=O)(=O)c2ccc(C3=CCCC3)cc2O[C@@H]1CN(C)Cc1cccnc1 returned XiGFP reactiv inactive.
For CCOC(=O)c1cc2c(=O)n3cccc(C)c3nc2n(Cc2ccco2)c1=NC(=O)c1cccnc1 the results were Rpn11 block inactive, ABHD5-PLIN5 inh 24, Rin1-Abl PPI inh inactive, NadD block inactive, ABHD5-PLIN5 conf 46 and HNF4 counter 58.
For CCN(c1ccccc1)S(=O)(=O)c1ccc(C(=O)Nc2ccncc2)cc1 the results were XiGFP reactiv inactive, Rpn11 block inactive, ABHD5-PLIN5 inh inactive, Rin1-Abl PPI inh inactive and NadD block inactive.
`COc1ccc(C(C(=O)NC(C)(C)C)n2c(=O)c(-c3ccccc3)nc3ccccc32)cc1` (stereo unspecified) gave XiGFP reactiv inactive and ABHD5-PLIN5 inh inactive.
Screening C[C@@H]1CCCCO[C@H](CN(C)C(=O)C2CCCCC2)[C@@H](C)CN([C@@H](C)CO)C(=O)c2cc(NC(=O)C3CCCCC3)ccc2O1 returned XiGFP reactiv inactive.
For Cc1ccc(-n2sc3cc(F)ccc3c2=O)c(C)c1 the results were XiGFP reactiv inactive, Rpn11 block inactive, ABHD5-PLIN5 inh 66, Rin1-Abl PPI inh inactive, NadD block inactive, ABHD5-PLIN5 conf 63 and HNF4 counter 116.
Screening COc1ccc(C=CC(=O)c2ccc([N+](=O)[O-])cc2)cc1 returned XiGFP reactiv inactive, ABHD5-PLIN5 inh inactive, Rin1-Abl PPI inh inactive and NadD block inactive.
For Cc1ccc(S(=O)(=O)Nc2ccc3c(c2)C(=O)N([C@H](C)CO)C[C@@H](C)[C@H](CN(C)C(=O)Nc2ccccc2)OCCCC[C@H](C)O3)cc1 the results were XiGFP reactiv inactive.
Screening CC1C(=O)NN=C1C(=O)N/N=C\C(Br)=C\c1ccccc1 (stereo unspecified) returned XiGFP reactiv inactive, Rpn11 block inactive, ABHD5-PLIN5 inh 34, Rin1-Abl PPI inh inactive, NadD block inactive, ABHD5-PLIN5 conf inactive and HNF4 counter 22.
C[C@H](CO)N1C[C@H](C)[C@H](CN(C)S(=O)(=O)c2ccc(F)cc2)Oc2cc(C#Cc3ccc(F)cc3)ccc2S1(=O)=O was read as XiGFP reactiv inactive.
`Cc1ccccc1/C=C/C12NC(=O)CN1c1ccccc1C2(C)C` (stereo unspecified) gave XiGFP reactiv inactive, ABHD5-PLIN5 inh inactive, Rin1-Abl PPI inh inactive and NadD block inactive.
Screening O=C(O)c1ccc(N/N=C/C2=C(N3CCOCC3)C(=C\c3ccccc3)/CC2)cc1 returned XiGFP reactiv inactive, ABHD5-PLIN5 inh 25, Rin1-Abl PPI inh inactive, NadD block inactive, ABHD5-PLIN5 conf inactive and HNF4 counter 42.
